Screening data: PubChem, Johns Hopkins Ion Channel Center
KCNK9 block – KCNK9 potassium channel inhibitors, primary screen, HEK293 cells, thallium flux | Potassium channel subfamily K member 9 (Homo sapiens), Q9NPC2 | actives 1.2% (n = 310,000) | B-score at 10 µM | AID 488922, 2010 | FluxOR thallium flux fluorescence; hits give low values;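 active = ratio B-score over 3 SD below the library mean, with starting fluorescence within 5 SD of its mean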;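 also: negative B-score means less thallium flux so channel inhibition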
KCNQ1 pot – potentiators or activators of KCNQ1 channel, primary screen, cell-based, thallium flux, high-throughput | B-score at 10 µM | CHO-K1 KCNQ1, thallium flux FluxOR fluorescence; hits give high values | actives 0.35% (n = 310,000) | Potassium voltage-gated channel subfamily KQT member 1 (Homo sapiens), P51787;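 active = fluorescence ratio B-score, a plate-corrected score, at least three library SD, with initial intensity B-score within 5 SD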
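assay system = KCNQ1-transfected CHO-K1 cells | medium = assay buffer with matched DMSO | probe or stimulus = depolarizing K+/Tl+ stimulus, K2SO4 and Tl2SO4 each 12.5 mM in 5x stock | dosing = single dose | incubation = dye 90 min, compound 20 min, room temperature | detection = kinetic FluxOR fluorescence, 10 s baseline plus 110 s post-stimulus | evaluation = ratio B score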
Kir21 inh – inhibitors of mouse Kir2.1 inward-rectifier potassium channel; HEK293-Kir2.1, FluxOR thallium flux fluorescence; hits give low values; actives 0.85% (n = 310,000); AID 1672, 2009; B-score at 10 µM; Inward rectifier potassium channel 2 (Mus musculus), P35561;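 active = fluorescence ratio B-score at or below minus 3 SD of library scores, with starting-brightness B-score within 2 SD, cut at about -4.2 in these data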;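 also: channel flux triggered by added potassium and thallium sulfate stimulus; B-score of peak minus minimum fluorescence over baseline after thallium stimulus; more negative B-score means stronger Kir2.1 block with less thallium influx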
hERG protect – hERG rescue from dofetilide block, primary screen, cell-based, CHO-hERG, FluxOR thallium flux, dofetilide IC70. activation (rescue from dofetilide block), less the hit threshold, % at 10 µM. dofetilide IC70 present. Voltage-gated inwardly rectifying potassium channel KCNH2 (Homo sapiens), Q12809. actives 0.51% (n = 310,000);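 active = activation above the mean of controls blocked by dofetilide plus 5 SD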;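 also: thallium influx through hERG after potassium depolarization seen as dye fluorescence rise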
Target sequence (Q12809 whole entry, looked up): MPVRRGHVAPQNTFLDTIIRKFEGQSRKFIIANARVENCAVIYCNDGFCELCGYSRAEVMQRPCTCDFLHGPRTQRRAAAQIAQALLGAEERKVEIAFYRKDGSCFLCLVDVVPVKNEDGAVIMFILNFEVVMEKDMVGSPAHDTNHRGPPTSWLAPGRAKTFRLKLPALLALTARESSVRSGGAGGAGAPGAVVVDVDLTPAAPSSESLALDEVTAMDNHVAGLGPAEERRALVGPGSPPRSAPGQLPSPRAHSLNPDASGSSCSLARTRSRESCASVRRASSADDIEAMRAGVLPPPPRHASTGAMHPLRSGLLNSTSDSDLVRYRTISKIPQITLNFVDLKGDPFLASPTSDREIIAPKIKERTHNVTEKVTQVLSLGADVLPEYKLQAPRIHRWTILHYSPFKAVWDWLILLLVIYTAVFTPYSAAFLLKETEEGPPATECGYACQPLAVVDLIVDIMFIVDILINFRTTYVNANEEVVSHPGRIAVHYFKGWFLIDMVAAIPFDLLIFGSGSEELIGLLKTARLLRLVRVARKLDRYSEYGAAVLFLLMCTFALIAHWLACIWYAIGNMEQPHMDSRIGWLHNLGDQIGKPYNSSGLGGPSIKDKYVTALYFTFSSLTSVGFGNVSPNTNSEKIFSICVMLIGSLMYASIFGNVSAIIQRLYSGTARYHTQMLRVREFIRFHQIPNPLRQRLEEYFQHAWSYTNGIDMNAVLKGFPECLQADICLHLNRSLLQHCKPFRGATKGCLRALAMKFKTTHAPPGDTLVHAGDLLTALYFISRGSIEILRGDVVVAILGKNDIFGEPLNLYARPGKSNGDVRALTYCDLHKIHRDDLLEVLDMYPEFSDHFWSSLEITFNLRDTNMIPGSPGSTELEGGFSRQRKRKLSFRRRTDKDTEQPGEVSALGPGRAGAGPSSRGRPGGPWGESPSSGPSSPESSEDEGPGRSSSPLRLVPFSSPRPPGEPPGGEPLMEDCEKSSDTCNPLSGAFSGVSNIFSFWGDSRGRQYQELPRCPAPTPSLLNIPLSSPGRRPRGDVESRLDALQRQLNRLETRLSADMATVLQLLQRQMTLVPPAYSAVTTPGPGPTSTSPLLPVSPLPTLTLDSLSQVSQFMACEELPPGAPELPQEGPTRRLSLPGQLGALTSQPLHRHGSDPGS
KCNK3 block – human KCNK3 channel inhibitors, primary screen, CHO cells, FluxOR thallium flux, B-score | Potassium channel subfamily K member 3 (Homo sapiens), O14649 | FluxOR fluorescence; hits give low values | B-score at 10 µM | actives 0.84% (n = 340,000) | AID 602410, 2012;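 active = B-score under library mean minus 4 SD, starting fluorescence ratio at most library mean plus 5 SD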;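 also: more negative B-score means stronger inhibition of thallium flux through KCNK3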
KCNQ1 block – inhibitors of human KCNQ1 channel, primary screen, cell-based, thallium flux, high-throughput; Potassium voltage-gated channel subfamily KQT member 1 (Homo sapiens), P51787; actives 1.3% (n = 310,000); AID 2642, 2010; CHO-K1 KCNQ1, FluxOR thallium flux fluorescence; hits give high values; B-score at 10 µM;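 active = compounds whose thallium flux B-score, printed positive for inhibition, exceeds three library SD while starting fluorescence stays within three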;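 also: channel opened by potassium depolarization with thallium stimulus after 20 min compound exposure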
Numbers stand for hits; i = inactive; nt = no result shown. Only some compounds are listed: those with a hit (about 3.7% of all), similar ones and a draw of the others.

SMILES	KCNK9 block	KCNQ1 pot	Kir21 inh	hERG protect	KCNK3 block	KCNQ1 block
CCOc1c(OC(C)=O)ccc(/C=C/c2ccc3cccc(OC(C)=O)c3n2)c1[N+](=O)[O-]	i	i	i	i	i	12
CCOc1ccc(-n2cc(C(=O)c3cc(Cl)ccc3O)cc(C#N)c2=O)cc1	i	i	i	i	i	8
CSC1SCC2C(=O)N(C)C(C(C)C)C(=O)OCC(NC(=O)c3cnc4ccccc4n3)C(=O)NC(C)C(=O)N(C)C1C(=O)N(C)C(C(C)C)C(=O)OCC(NC(=O)c1cnc3ccccc3n1)C(=O)NC(C)C(=O)N2C (configuration not stated)	nt	nt	nt	nt	i	nt
COc1cc2c(cc1OC)CN(C(=O)C(CCSC)NS(=O)(=O)c1ccc(C)cc1)CC2 (configuration not stated)	i	i	i	i	i	i
CCCN(CCC)C(=S)NC1CC2C=CC1C2 (configuration not stated)	i	i	-4.7	i	i	i
COc1ccc(OC)c(C2C3CN(C(C)C)CC=C3C(C#N)=C(N)C2(C#N)C#N)c1 (configuration not stated)	i	i	i	i	i	6
CCOC(=O)NC(=O)COC(=O)Cc1cc(OC)c(OC)c(OC)c1	i	i	i	i	i	i
COc1ccc(-n2cc(C(=O)c3cc(Cl)ccc3O)cc(C#N)c2=O)cc1	i	i	i	i	i	6
COc1ccc(C(=O)OC(COc2ccccc2)Cn2ccnc2)cc1 (configuration not stated)	i	i	-7	i	i	i
C/C(=C/CCC(C)C1CCC2(C)C3CCC4C(C)(C)C(=O)CCC4(C)C3=CCC12C)C(=O)O (configuration not stated)	i	29	i	9.5	nt	i
CC(=O)NCCc1ccc(C(=O)COC(=O)C2CCCCC2)cc1	nt	nt	nt	nt	i	nt
COc1ccc(-n2nc(N)c(C(N)=O)n2)cc1	i	i	i	i	i	i
Cc1c(C(N)=O)cc([N+](=O)[O-])cc1[N+](=O)[O-]	nt	nt	nt	nt	i	nt
Cc1ccc(Nc2nc(-c3cccnc3)nc3ccccc23)cc1	i	i	i	i	i	i
S=C(N/N=C/c1ccc(Cl)cc1)N1CCOCC1	i	i	i	8.6	i	i
Cc1nn(-c2ccccc2)c(C)c1C(=O)OCc1ccc(C#N)cc1	i	i	i	i	i	i
CC(=O)Nc1cccc(NC(=O)Nc2ccc(C)c(Cl)c2)c1	i	i	i	i	i	i
COc1ccc(/C=N/Nc2nc(C)cc(-c3ccccc3)n2)c(OC)c1	i	i	i	i	i	i
CCOC(=O)C1=C(C)N(CCCC(=O)O)C(=O)NC1c1ccc(Cl)cc1 (configuration not stated)	i	i	i	i	i	i
Cc1ccc(CSc2nc3c(c(SCC(=O)O)n2)CCCC3)cc1	i	i	i	i	i	i
CCOC(=O)C1CCN(Cc2ccc(OC)c(C)c2OC)CC1	i	i	i	i	i	i
COc1ccc(CNC(C)CCc2ccccc2)cc1 (configuration not stated)	i	i	-6.3	i	i	i
Cc1ccc(CNC(=O)C2CCCN2S(=O)(=O)c2ccc(Cl)cc2)cc1 (configuration not stated)	i	i	i	i	i	i
OC1(c2ccccc2)CCN(Cc2ccccc2)CC1	i	i	-7.6	i	i	i
CCOC(=O)N1CCC(N2Cc3cccc(C(=O)Nc4ccccc4OC)c3C2=O)CC1	i	i	i	i	i	i
SMILES	KCNK9 block	KCNQ1 pot	Kir21 inh	hERG protect	KCNK3 block	KCNQ1 block
COc1ccc(CCN2CC34C=CC(O3)C(C(=O)NCc3ccccc3Cl)C4C2=O)cc1OC (configuration not stated)	i	i	i	4.7	i	i
CCCCCCCN1C(Nc2ccccc2)=NC[C@@H]1Cc1ccccc1	i	i	-5.6	i	i	7
CCCN1C=CC(=CC=C(C#N)C#N)C=C1	i	i	i	i	i	8
O=C(c1cccc(NS(=O)(=O)c2cccc(C(F)(F)F)c2)c1)N1CCOCC1	i	i	i	i	i	i
Cc1cc(/C=C2\SC(=S)N(C)C2=O)c(C)n1-c1cccc(O)c1	-6.84	i	i	i	i	i
CN(C)C1(CN=Cc2cc(Cl)cc([N+](=O)[O-])c2O)CCCCC1	i	i	i	i	i	i
CC(C)c1ccc2c(c1)CCC1C(C)(CN)CCCC21C (configuration not stated)	i	i	-6.1	i	i	9
CCC1CCCCN1CCCNC(=O)C1CCN(Cc2nc(-c3ccc(Cl)cc3)oc2C)CC1 (configuration not stated)	i	i	i	i	i	i
Cc1ccc(S(=O)(=O)c2c(N)n(NC(=O)c3ccccc3C)c3nc4ccccc4nc23)cc1	i	i	i	i	-8.8	i
CCCCn1c(NS(=O)(=O)c2ccccc2)c(S(=O)(=O)c2ccc(C)cc2)c2nc3ccccc3nc21	i	i	i	i	i	i
Cc1ccc(-c2nc3ccccc3o2)cc1NC(=O)c1ccc2c(c1)OCO2	i	i	i	i	i	i
C=CCN(C(=O)c1csnn1)C(C(=O)NCc1ccc(F)cc1)c1ccccc1 (configuration not stated)	i	i	i	i	i	i
COc1cccc(OC)c1OCc1cc(C2C3CCCC=C3C(C#N)=C(N)C2(C#N)C#N)c(C)cc1C (configuration not stated)	i	i	i	i	i	7
CCOC(=O)c1sc(NC(=O)c2ccccc2C(=O)O)c(C(=O)OCC)c1C	i	8	i	i	i	i
CCc1nnc(NC(=O)CSc2nc3cc(OC)c(OC)cc3cc2C)s1	i	i	i	i	i	i
COC(=O)c1ccc(C23CC4(C2)[C@H](CN(C)[C@@H]4c2ccccc2)C3c2ccccc2)cc1 (some centres not stated)	-6.6	i	i	i	i	i
Cc1ccc(C(=O)NCC(=O)NCC(=O)OCC(=O)c2ccc(Br)cc2)cc1	i	i	i	i	i	i
C/C(=N\Nc1ncnc2sc(C)c(C)c12)c1ccccn1	i	i	i	i	i	11
CCOc1ccccc1N1CCN(Cc2cccc(OC)c2OC)CC1	i	i	i	i	i	6
O=C(c1ccco1)N1CCN=C1SCc1ccc(F)cc1	i	39	i	i	i	i
COc1ccccc1N1N=C(c2ccc([N+](=O)[O-])cc2)CC1c1ccccc1 (configuration not stated)	i	i	i	i	i	12
Cn1nc(C(F)(F)F)c2cc(C(=O)Nc3ccc(C(F)(F)F)cc3)sc21	i	i	i	i	i	i
CC1=CC(C)(C)NC(=S)N1CCO	nt	nt	nt	nt	i	nt
CN1CCN(C2Cc3ccc(F)cc3Sc3cc(F)c(Cl)cc32)CC1 (configuration not stated)	i	i	i	i	i	i
O=C(/C=C/c1cccc([N+](=O)[O-])c1)NCCSCc1cccc(Cl)c1	-7.7	i	i	i	i	i
Cc1ccc(C(=O)Nc2cc([N+](=O)[O-])ccc2C)cc1	i	i	i	i	i	i
